From ChEMBL document CHEMBL1122917, “Vinblastin-23-oyl amino acid derivatives: chemistry, physicochemical data, toxicity, and antitumor activities against P388 and L1210 leukemias” (J Med Chem, 1985)
Several values for one entry are separate records, joined by “and”; a condition that tells them apart may be missing. Identical values can stand only once.

How the values were obtained:
[1] = Acute iv toxicity against NMRI strain of 100 mice after 7 doses of injection; assay type: organism-based; details: mouse, in vivo
In short: (§1)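 Acute toxicity in Swiss, CD1 or NMRI mice. Drugs given iv as sulfate salts. LD50 taken at day 14 from several dose levels, with 40–[…] mice per drug and strain.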

[2] = Acute iv toxicity against CD1 strain of 40 mice after 4 doses of injection; assay type: organism-based; details: CD1, mouse, in vivo; in short: as §1
[3] = Acute iv toxicity against Swiss strain of 40 mice after 4 doses of injection; assay type: organism-based; details: mouse, in vivo; in short: as §1
Mus musculus [4] = assay: Percent increase in life span of DBA2 mice after inoculation with L1210 leukemia intravenously at a dose of 5 mg/kg per day; assay type: functional; details: for ILS at 5 mg/kg/day: Mus musculus, L1210, iv
In short: (§2)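 Female DBA2 mice inoculated iv on day 0 with 10^4 L1210 cells; drugs given iv as sulfate salts in physiological saline, mostly once on day 1. %ILS from all deaths and survivors as (T/C × 100) − 100; survivors scored on days 30 and 60.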

Mus musculus [5] = assay: Percent increase in life span of DBA2 mice after inoculation with L1210 leukemia intravenously at a dose of 7 mg/kg per day; assay type: functional; details: route intravenous; in short: as §2
Mus musculus [6] = assay: Number of survivors on 60th day at dose 9 mg/kg/day in 10 mice implanted with P388 leukemia cell line; 0/10; assay type: functional
In short: (§3)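 Female DBA2 mice inoculated iv on day 0 with 10^4 P388 cells; single iv treatment on day 1 with drug as sulfate salt in physiological saline. Survival followed; %ILS from all deaths and survivors as (T/C × 100) − 100, maximal MST 30 days; survivors counted on days 30 and 60. Most experiments confirmed three times.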

Mus musculus [7] = assay: Number of survivors of DBA2 mice on 30th day after inoculation with L1210 leukemia cell line intravenously at a dose of 7 mg/kg/day; 0/10; assay type: functional; details: route intravenous
Mus musculus [8] = assay: Percent increase in life span at dose 4 mg/kg/day in 10 mice implanted with P388 leukemia cell line; assay type: functional; details: for ILS at 4 mg/kg/day: Mus musculus, P388; in short: as §3
Mus musculus [9] = assay: Number of survivors of DBA2 mice on 60th day after inoculation with L1210 leukemia cell line intravenously at a dose of 4 mg/kg/day; 0/10; assay type: functional; details: route intravenous
Mus musculus [10] = assay: Number of survivors of DBA2 mice on 60th day after inoculation with L1210 leukemia cell line intravenously at a dose of 9 mg/kg/day; 0/10; assay type: functional; details: route intravenous
In short: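 Female DBA₂ mice received 10⁴ L1210 cells iv on day 0. Compounds were given iv as sulfate salts in physiological saline, as a single dose on day 1 (mg/kg per day). Groups were 10 mice. Survivors were counted on day 60. Cells were maintained by ip passage in DBA₂ mice.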

Mus musculus [11] = assay: Percent increase in life span of DBA2 mice after inoculation with L1210 leukemia intravenously at a dose of 8 mg/kg per day; assay type: functional; details: route intravenous; in short: as §2
Mus musculus [12] = assay: Percent increase in life span at dose 5 mg/kg/day in 10 mice implanted with P388 leukemia cell line; assay type: functional; in short: as §3
Mus musculus [13] = assay: Number of survivors on 60th day at dose 7 mg/kg/day in 10 mice implanted with P388 leukemia cell line; 0/10; assay type: functional; in short: as §3
Mus musculus [14] = assay: Number of survivors on 30th day at dose 4 mg/kg/day in 10 mice implanted with P388 leukemia cell line; 0/10; assay type: functional
Mus musculus [15] = assay: Number of survivors of DBA2 mice on 60th day after inoculation with L1210 leukemia cell line intravenously at a dose of 5 mg/kg/day; 0/10; assay type: functional; details: route intravenous
Mus musculus [16] = assay: Percent increase in life span at dose 8 mg/kg/day in 10 mice implanted with P388 leukemia cell line; assay type: functional; in short: as §3
Mus musculus [17] = assay: Percent increase in life span at dose 6 mg/kg/day in 10 mice implanted with P388 leukemia cell line; assay type: functional; in short: as §3
Mus musculus [18] = assay: Percent increase in life span of DBA2 mice after inoculation with L1210 leukemia intravenously at a dose of 4 mg/kg per day; assay type: functional; details: route intravenous; in short: as §2
Mus musculus [19] = assay: Number of survivors of DBA2 mice on 30th day after inoculation with L1210 leukemia cell line intravenously at a dose of 4 mg/kg/day; 0/10; assay type: functional; details: route intravenous
Mus musculus [20] = assay: Number of survivors on 60th day at dose 6 mg/kg/day in 10 mice implanted with P388 leukemia cell line; 0/10; assay type: functional
Mus musculus [21] = assay: Percent increase in life span at dose 7 mg/kg/day in 10 mice implanted with P388 leukemia cell line; assay type: functional; in short: as §3
Mus musculus [22] = assay: Number of survivors of DBA2 mice on 30th day after inoculation with L1210 leukemia cell line intravenously at a dose of 5 mg/kg/day; 0/10; assay type: functional; details: route intravenous
Mus musculus [23] = assay: Number of survivors of DBA2 mice on 60th day after inoculation with L1210 leukemia cell line intravenously at a dose of 7 mg/kg/day; 0/10; assay type: functional; details: route intravenous
Mus musculus [24] = assay: Number of survivors of DBA2 mice on 30th day after inoculation with L1210 leukemia cell line intravenously at a dose of 8 mg/kg/day; 0/10; assay type: functional; details: route intravenous
Mus musculus [25] = assay: Number of survivors on 60th day at dose 3 mg/kg/day in 10 mice implanted with P388 leukemia cell line; 0/10; assay type: functional
Mus musculus [26] = assay: Number of survivors on 60th day at dose 5 mg/kg/day in 10 mice implanted with P388 leukemia cell line; 0/10; assay type: functional
Mus musculus [27] = assay: Number of survivors of DBA2 mice on 60th day after inoculation with L1210 leukemia cell line intraperitoneally at a dose of 3 mg/kg/day; 0/10; assay type: functional; details: route intraperitoneal
[28] = Acute iv toxicity against rat after a dose of injection; assay type: organism-based; details: in vivo
[29] = Acute iv toxicity against mice after a dose of injection; assay type: organism-based; details: mouse, in vivo
Mus musculus [30] = assay: Number of survivors of DBA2 mice on 30th day after inoculation with L1210 leukemia cell line intraperitoneally at a dose of 2 mg/kg/day; 0/10; assay type: functional; details: route intraperitoneal
Mus musculus [31] = assay: Number of survivors of DBA2 mice on 30th day after inoculation with L1210 leukemia cell line intraperitoneally at a dose of 3 mg/kg/day; 0/10; assay type: functional; details: route intraperitoneal
Mus musculus [32] = assay: Percent increase in life span of BDF1 mice after inoculation with P388 leukemia intraperitoneally at a dose of 2 mg/kg per day; details: P388, ip
Mus musculus [33] = assay: Number of survivors on 60th day at dose 4 mg/kg/day in 10 mice implanted with P388 leukemia cell line for 1st scheduled day; 0/10; assay type: functional
Mus musculus [34] = assay: Number of survivors of DBA2 mice on 60th day after inoculation with L1210 leukemia cell line intravenously at a dose of 3 mg/kg/day; 0/10; assay type: functional; details: route intravenous
Mus musculus [35] = assay: Number of survivors of DBA2 mice on 30th day after inoculation with L1210 leukemia cell line intravenously at a dose of 3 mg/kg/day; 0/10; assay type: functional; details: route intravenous
Mus musculus [36] = assay: Percent increase in life span of BDF1 mice after inoculation with P388 leukemia intraperitoneally at a dose of 6 mg/kg per day; details: P388, ip
Mus musculus [37] = assay: Number of survivors of DBA2 mice on 60th day after inoculation with L1210 leukemia cell line intravenously at a dose of 2.5 mg/kg/day; 0/10; assay type: functional; details: route intravenous
Mus musculus [38] = assay: Percent increase in life span at dose 2 mg/kg/day in 10 mice implanted with P388 leukemia cell line; assay type: functional; in short: as §3

SMILES | ILS at 5 mg/kg/day (Mus musculus [4]) | ILS at 7 mg/kg/day (Mus musculus [5]) | Survivors (Mus musculus [7]) | Survivors (Mus musculus [9]) | ILS at 5 mg/kg/day (Mus musculus [12]) | Survivors (Mus musculus [14]) | Survivors (Mus musculus [15]) | ILS at 8 mg/kg/day (Mus musculus [16]) | ILS at 6 mg/kg/day (Mus musculus [17]) | ILS at 4 mg/kg/day (Mus musculus [18]) | Survivors (Mus musculus [19]) | Survivors (Mus musculus [20]) | ILS at 7 mg/kg/day (Mus musculus [21]) | Survivors (Mus musculus [22]) | Survivors (Mus musculus [23]) | LD50 [28] | LD50 [29] | Survivors (Mus musculus [30]) | ILS at 2 mg/kg/day (Mus musculus [32]) | Survivors (Mus musculus [34]) | also measured
CCOC(=O)[C@H](Cc1c[nH]c2ccccc12)NC(=O)[C@@]1(O)[C@H](O)[C@]2(CC)C=CCN3CC[C@@]4(c5cc([C@@]6(C(=O)OC)C[C@H]7C[N@](CCc8c6[nH]c6ccccc86)C[C@](O)(CC)C7)c(OC)cc5N(C)[C@@]14C)[C@@H]32 |  |  |  |  |  |  |  |  |  |  |  |  |  |  |  |  |  |  |  |  | LD50 [1]: 269 mg/kg; LD50 [2]: 110 mg/kg; LD50 [3]: 94 mg/kg
CCOC(=O)[C@@H](NC(=O)[C@@]1(O)[C@H](O)[C@]2(CC)C=CCN3CC[C@@]4(c5cc([C@@]6(C(=O)OC)C[C@H]7C[N@](CCc8c6[nH]c6ccccc86)C[C@](O)(CC)C7)c(OC)cc5N(C)[C@@]14C)[C@@H]32)[C@@H](C)CC | 36% | 27% | 0 | 0 | 60.4% | 0 | 0 | > 183% | 73.5% | 20% | 0 | 0 | 56% | 0 | 0 |  |  |  |  |  | Survivors (Mus musculus [6]): 0; ILS at 4 mg/kg/day (Mus musculus [8]): 60%; Survivors (Mus musculus [10]): 0; ILS at 8 mg/kg/day (Mus musculus [11]): 49%; Survivors (Mus musculus [13]): 0; Survivors (Mus musculus [24]): 0
CC[C@]1(O)C[C@@H]2CN(CCc3c([nH]c4ccccc34)[C@@](C(=O)OC)(c3cc4c(cc3OC)N(C)[C@H]3[C@@](O)(C(=O)OC)[C@H](OC(C)=O)[C@]5(CC)C=CCN6CC[C@]43[C@@H]65)C2)C1 [VINBLASTINE] | 37% | 35% | 0 | 0 | 47.1% | 0 | 0 | 72.9% | 48% | 31.9% | 0 | 0 | 59.3% | 0 | 0 | 2.9 mg/kg | 10 mg/kg | 0 | 54% | 0 | LD50 [1]: 27.4 mg/kg; Survivors (Mus musculus [6]): 0; Survivors (Mus musculus [25]): 0; Survivors (Mus musculus [26]): 0; Survivors (Mus musculus [27]): 0; ILS (Mus musculus [8]): 42.3% and 112%; Survivors (Mus musculus [10]): 0; ILS at 8 mg/kg/day (Mus musculus [11]): 57.6%; LD50 [2]: 28 mg/kg; Survivors (Mus musculus [31]): 0; Survivors (Mus musculus [33]): 0; LD50 [3]: 26 mg/kg; Survivors (Mus musculus [35]): 0; Survivors (Mus musculus [24]): 0; ILS at 6 mg/kg/day (Mus musculus [36]): -61%
CC[C@]1(O)C[C@H]2CN(CCc3c([nH]c4ccccc34)[C@@](C(=O)OC)(c3cc4c(cc3OC)N(C=O)[C@H]3[C@@](O)(C(=O)OC)[C@H](OC(C)=O)[C@]5(CC)C=CCN6CC[C@]43[C@@H]65)C2)C1 [VINCRISTINE] | 36% |  |  | 0 |  |  | 0 |  |  | 24% | 0 |  |  | 0 |  | 1 mg/kg | 1 mg/kg | 0 | 53% | 0 | Survivors (Mus musculus [37]): 0; ILS at 2 mg/kg/day (Mus musculus [38]): -46%; Survivors (Mus musculus [35]): 0
CC[C@]1(O)C[C@@H]2CN(CCc3c([nH]c4ccccc34)[C@@](C(=O)OC)(c3cc4c(cc3OC)N(C)[C@H]3[C@@](O)(C(N)=O)[C@H](O)[C@]5(CC)C=CCN6CC[C@]43[C@@H]65)C2)C1 [VINDESINE] |  | -9.1% | 0 |  | 30.2% | 0 | 0 | -46% | 32% |  |  | 0 | 24% | 0 | 0 | 2.6 mg/kg | 6.3 mg/kg | 0 | 89.5% | 0 | ILS (Mus musculus [4]; route intravenous): 11.5% and 25.7%; Survivors (Mus musculus [25]): 0; Survivors (Mus musculus [26]): 0; Survivors (Mus musculus [27]): 0; ILS at 4 mg/kg/day (Mus musculus [8]): 25.5%; Survivors (Mus musculus [37]): 0; Survivors (Mus musculus [13]): 0; Survivors (Mus musculus [31]): 0; ILS at 2 mg/kg/day (Mus musculus [38]): 27.1%; Survivors (Mus musculus [33]): 0; ILS at 6 mg/kg/day (Mus musculus [36]): -47%
